Reference: ChEMBL document CHEMBL5705901, “Exploiting selective BCL-2 family inhibitors to dissect cell survival dependencies and define improved strategies for cancer therapy” (Sci Transl Med, 2015)
The source made the active and inactive calls. The calls are words filed in the database; no cut-off is given here.

Key:
MDA-MB-231 [1] = assay: Antitumor activity against LC3 positive human MDA-MB-231 cells xenografted in SCID mouse assessed as tumor growth delay at 25 mg/kg, po administered daily for 14 days relative to control; assay type: functional; details: time 14 day
Method in brief: (§1)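 MDA-MB-231 LC3 metastatic breast cancer xenograft, 10 mice per group, with a vehicle control. Dosing: oral agent 25 mg/kg daily for 14 days; docetaxel 7.5 mg/kg iv once; combination gives both regimens. Mean tumor volumes tracked. TGImax = 100(1 − Tv/Cv) from mean treated vs control volumes. TGD = 100(T/C − 1) from median times to reach 1 cm3.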

MDA-MB-231 [2] = assay: Synergistic antitumor activity against LC3 positive human MDA-MB-231 cells xenografted in SCID mouse assessed as maximum tumor growth inhibition at 25 mg/kg, po coadministered with docetaxel once daily for 14 days relative to control; assay type: functional; details: MDA-MB-231, 336 h, time 14 day, read-out: TGI; method in brief: as §1
EBC-1 = assay: Antitumor activity against human EBC-1 cells xenografted in po dosed SCID-bg mouse assessed as maximum tumor growth inhibition relative to control; assay type: functional
[3] = Toxicity in po dosed SCID mouse assessed as body weight loss in presence of docetaxel relative to control; assay type: organism-based; details: in vivo
MDA-MB-231 [4] = assay: Synergistic antitumor activity against LC3 positive human MDA-MB-231 cells xenografted in SCID mouse assessed as tumor growth delay at 25 mg/kg, po coadministered with docetaxel once daily for 14 days relative to control; assay type: functional; details: time 14 day; method in brief: as §1
MOLT-4 [5] = assay: Induction of apoptosis in human MOLT-4 cells assessed as cytochrome C release from mitochondria upto 500 nM incubated for 4 hrs by immunoblot analysis; assay type: functional, cell-based
Method in brief: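 Molt-4 cells were treated for 4 h with increasing concentrations. Cytochrome c in the mitochondrial and cytosolic fractions was determined by immunoblotting.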

[6] = Toxicity in po dosed SCID-bg mouse assessed as tolerance in presence of docetaxel; assay type: organism-based; details: in vivo
MOLT-4 [7] = assay: Induction of apoptosis in human MOLT-4 cells assessed as caspase-3/7 activation at 1 to 667 nM incubated for 4 hrs; assay type: functional, cell-based; details: dose 1-667 nM
Method in brief: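 Molt-4 cells were incubated with increasing concentrations for 4 h, and caspase-3/7 activation was measured. Values are the mean of triplicate experiments ± SD.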

[8] = Toxicity in po dosed SCID-bg mouse assessed as tolerance; assay type: organism-based; details: in vivo
MDA-MB-468 [9] = assay: Induction of apoptosis in human MDA-MB-468 cells assessed as increase in caspase cleavage incubated for 48 hrs in presence of docetaxel by immunoblot analysis; assay type: functional, cell-based
HCC1143 = assay: Induction of apoptosis in human HCC1143 cells assessed as accumulation of cells with sub-G0-G1 DNA content at 1 uM incubated for 48 hrs in presence of docetaxel by flow cytometric analysis; assay type: functional, cell-based
ZR-75-1 [10] = assay: Induction of apoptosis in human ZR-75-1 cells assessed as poly(ADP-ribose) polymerase cleavage incubated for 48 hrs in presence of docetaxel by immunoblot analysis; assay type: functional, cell-based
MDA-MB-468 [11] = assay: Induction of apoptosis in human MDA-MB-468 cells assessed as accumulation of cells with sub-G0-G1 DNA content at 1 uM incubated for 48 hrs in presence of docetaxel by flow cytometric analysis; assay type: functional, cell-based
ZR-75-1 [12] = assay: Induction of apoptosis in human ZR-75-1 cells assessed as increase in caspase cleavage incubated for 48 hrs in presence of docetaxel by immunoblot analysis; assay type: functional, cell-based
HCC1428 = assay: Induction of apoptosis in human HCC1428 cells assessed as accumulation of cells with sub-G0-G1 DNA content at 1 uM incubated for 48 hrs in presence of docetaxel by flow cytometric analysis; assay type: functional, cell-based
OVCAR-3 = assay: Synergistic antiproliferative activity against human OVCAR-3 cells assessed as reduction in cell viability by measuring bliss sum score incubated for 72 hrs in presence of docetaxel by CellTiter-Glo cell vaibility assay; assay type: functional
SW1573 = assay: Synergistic antiproliferative activity against human SW1573 cells assessed as reduction in cell viability by measuring bliss sum score incubated for 72 hrs in presence of docetaxel by CellTiter-Glo cell vaibility assay; assay type: functional
MDA-MB-436 = assay: Antagonistic antiproliferative activity against human MDA-MB-436 cells assessed as reduction in cell viability by measuring bliss sum score incubated for 72 hrs in presence of docetaxel by CellTiter-Glo cell vaibility assay; assay type: functional
OVCAR-5 = assay: Synergistic antiproliferative activity against human OVCAR-5 cells assessed as reduction in cell viability by measuring bliss sum score incubated for 72 hrs in presence of docetaxel by CellTiter-Glo cell vaibility assay; assay type: functional
NCI-H146 [13] = assay: Induction of apoptosis in Bcl-xl dependent human NCI-H146 cells assessed as caspase 3/7 activation at 1 to 667 nM incubated for 4 hrs by immunoblot analysis; assay type: functional, cell-based; details: dose 1-667 nM
Method in brief: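 NCI-H146 cells were incubated with increasing concentrations for 4 h, and caspase-3/7 activation was measured. Values are the mean of triplicate experiments ± SD.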

DU-4475 = assay: Synergistic antiproliferative activity against human DU-4475 cells assessed as reduction in cell viability by measuring bliss sum score incubated for 72 hrs in presence of docetaxel by CellTiter-Glo cell vaibility assay; assay type: functional
NCI-H1975 = assay: Synergistic antiproliferative activity against human NCI-H1975 cells assessed as reduction in cell viability by measuring bliss sum score incubated for 72 hrs in presence of docetaxel by CellTiter-Glo cell vaibility assay; assay type: functional
HCC1569 = assay: Synergistic antiproliferative activity against human HCC1569 cells assessed as reduction in cell viability by measuring bliss sum score incubated for 72 hrs in presence of docetaxel by CellTiter-Glo cell vaibility assay; assay type: functional
NCI-H522 = assay: Synergistic antiproliferative activity against human NCI-H522 cells assessed as reduction in cell viability by measuring bliss sum score incubated for 72 hrs in presence of docetaxel by CellTiter-Glo cell vaibility assay; assay type: functional
NCI-H146 [14] = assay: Induction of apoptosis in Bcl-xl dependent human NCI-H146 cells assessed as cytochrome C release from mitochondria at 0.1 to 1000 nM incubated for 4 hrs by immunoblot analysis; assay type: functional, cell-based; details: dose 0.1-1000 nM
Method in brief: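 NCI-H146 cells were treated for 4 h with increasing concentrations. Mitochondrial and cytosolic fractions were separated, and cytochrome c in each was determined by immunoblotting.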

ZR-75-1 [15] = assay: Synergistic antiproliferative activity against human ZR-75-1 cells assessed as reduction in cell viability by measuring bliss sum score incubated for 72 hrs in presence of docetaxel by CellTiter-Glo cell vaibility assay; assay type: functional
NCI-H146 [16] = assay: Induction of apoptosis in Bcl-xl dependent human NCI-H146 cells assessed as accumulation of caspase-dependent sub G0-G1 DNA content upto 5000 nM incubated for 24 hrs by fluorescence-activated cell sorting analysis; assay type: functional, cell-based
Method in brief: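 NCI-H146 cells were preincubated for 1 h with or without the caspase inhibitor Z-VAD-fmk (75 μM). They were then exposed to increasing concentrations for 24 h. Sub-G0-G1 DNA content was measured by fluorescence-activated cell sorting.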

NCI-H23 = assay: Synergistic antiproliferative activity against human NCI-H23 cells assessed as reduction in cell viability by measuring bliss sum score incubated for 72 hrs in presence of docetaxel by CellTiter-Glo cell vaibility assay; assay type: functional
Hs-578T = assay: Synergistic antiproliferative activity against human Hs-578T cells assessed as reduction in cell viability by measuring bliss sum score incubated for 72 hrs in presence of docetaxel by CellTiter-Glo cell vaibility assay; assay type: functional

In the case of Cc1c(-c2ccc(N3CCc4cccc(C(=O)Nc5nc6ccccc6s5)c4C3)nc2C(=O)O)cnn1CC12CC3CC(CC(C3)C1)C2, the Activity (MDA-MB-231 [1]) is reported as 55%, the inhibition in vivo at 25 mg/kg (MDA-MB-231 [2]) is reported as 93% and the TGI (EBC-1) is reported as 52%. The Activity [3] was less than 9%, the Activity (MDA-MB-231 [4]) was 141% and the Activity (MOLT-4 [5]) was “Active”. For the same molecule, the Activity [6] was “Non-Toxic”, the Activity (MOLT-4 [7]) was “Active” and the Activity [8] was “Non-Toxic”.
In the case of CC1(C)CCC(c2ccc(Cl)cc2)=C(CN2CCN(c3ccc(C(=O)NS(=O)(=O)c4ccc(N[C@H](CCN5CCOCC5)CSc5ccccc5)c(S(=O)(=O)C(F)(F)F)c4)cc3)CC2)C1 [NAVITOCLAX], the Activity (MDA-MB-468 [9]) is reported as “Active”, the Activity (HCC1143) is reported as “Active” and the Activity (ZR-75-1 [10]) is reported as “Active”. For the same molecule, the Activity (MDA-MB-468 [11]) was “Active”, the Activity (ZR-75-1 [12]) was “Active” and the Activity (HCC1428) was “Active”.
Molecule CN(C)CC#Cc1ccc(OCCCc2sc(N3CCc4cccc(C(=O)Nc5nc6ccccc6s5)c4C3)nc2C(=O)O)c(F)c1 [A-1155463] has an Activity_index (OVCAR-3) of 683, an Activity_index (SW1573) of 461 and an Activity_index (MDA-MB-436) of -96. The Activity_index (OVCAR-5) was 706, the Activity (NCI-H146 [13]) was “Active” and the Activity_index (DU-4475) was 229. The Activity_index (NCI-H1975) was 6, the Activity_index (HCC1569) was 185 and the Activity_index (NCI-H522) was 242. For the same molecule, the Activity (NCI-H146 [14]) was “Active”, the Activity_index (ZR-75-1 [15]) was 103 and the Activity (NCI-H146 [16]) was “Active”. The Activity_index (NCI-H23) was 97 and the Activity_index (Hs-578T) was 62.
